Test results published in ChEMBL document CHEMBL4673188, “Identification of 6-amino-1H-pyrazolo[3,4-d]pyrimidines with in vivo efficacy against visceral leishmaniasis” (RSC Med Chem, 2020).

Test system: not listed separately
Assay: Intrinsic clearance in CD-1 mouse liver microsomes at 0.5 uM in presence of NADPH measured up to 30 mins by UPLC-MS/MS analysis
Type: ADME, Microsome
Conditions: 0.5 h
Procedure, shortened: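 Female CD1 mouse liver microsomes, test compound 0.5 μM; reaction started with excess NADPH (8 mg/mL in 50 mM potassium phosphate, pH 7.4). Aliquots at 0, 3, 6, 9, 15, 30 min quenched in acetonitrile, internal standard added, protein spun down; UPLC-MS/MS. Rate constant k from exponential decay of compound/internal standard peak-area ratio.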

| SMILES | intrinsic clearance |
| --- | --- |
| COc1ccccc1-c1n[nH]c2nc(NC3CCN(c4ccc(Cl)nn4)CC3)ncc12 | 3.4 mL/min/g |
| COc1ccccc1-c1n[nH]c2nc(NC3CCN(C(=O)N4CCOCC4)CC3)ncc12 | 2 mL/min/g |
| COc1ccccc1-c1n[nH]c2nc(NC3CCN(C(=O)OCc4ccccc4)CC3)ncc12 | 9 mL/min/g |
| CC(C)Cc1n[nH]c2nc(NC3CCN(C(=O)Cc4ccc(Cl)cc4Cl)CC3)ncc12 | 30 mL/min/g |
| O=C(CC1CC1)N1CCC(Nc2ncc3c(C4CCOCC4)n[nH]c3n2)CC1 | 0.8 mL/min/g |
| CCS(=O)(=O)N[C@H]1CC[C@H](Nc2ncc3c(CC(C)C)n[nH]c3n2)CC1 | 27 mL/min/g |
| CCOC(=O)N1CCC(Nc2ncc3c(-c4ccccc4OC)n[nH]c3n2)CC1 | 14 mL/min/g |
| COc1ccccc1-c1n[nH]c2nc(NC3CCN(S(=O)(=O)CCC(F)(F)F)CC3)ncc12 | 14 mL/min/g |
| CC(C)Cc1n[nH]c2nc(NC3CCN(C(=O)c4ccccc4)CC3)ncc12 | 7 mL/min/g |
| CC(C)Cc1n[nH]c2nc(NC3CCN(C(=O)Cc4ccccc4)CC3)ncc12 | 18 mL/min/g |
| COc1ccccc1-c1n[nH]c2nc(NC3CCN(C(=O)CC4CC4)CC3)ncc12 | 1.6 mL/min/g |
| CC(C)Cc1n[nH]c2nc(NC3CCN(S(=O)(=O)Cc4ccccc4)CC3)ncc12 | > 50 mL/min/g |
| COc1ccccc1-c1n[nH]c2nc(NC3CCN(C(=O)Cc4ccc(F)c(F)c4)CC3)ncc12 | 6.3 mL/min/g |

The remaining lines, values ahead:

| intrinsic clearance | SMILES |
| --- | --- |
| 6.7 mL/min/g | O=C(Cc1ccc(F)cc1F)N1CCC(Nc2ncc3c(-c4ccccn4)n[nH]c3n2)CC1 |
| 3.1 mL/min/g | O=C(Cc1ccc(F)c(F)c1)N1CCC(Nc2ncc3c(C4CCOCC4)n[nH]c3n2)CC1 |
| 0.6 mL/min/g | Clc1ccc(N2CCC(Nc3ncc4c(N5CCOCC5)n[nH]c4n3)CC2)nn1 |
| 3.3 mL/min/g | Cn1nccc1-c1n[nH]c2nc(NC3CCN(C(=O)Cc4ccc(F)cc4F)CC3)ncc12 |
| 5 mL/min/g | O=C(Cc1ccc(F)cc1F)N1CCC(Nc2ncc3c(C4CC4)n[nH]c3n2)CC1 |
| 1.6 mL/min/g | O=C(Cc1ccc(F)c(F)c1)N1CCC(Nc2ncc3c(N4CCOCC4)n[nH]c3n2)CC1 |
| 7.2 mL/min/g | O=C(Cc1ccc(F)cc1F)N1CCC(Nc2ncc3c(-c4ccccc4)n[nH]c3n2)CC1 |
| 2 mL/min/g | O=C(Cc1ccc(F)cc1F)N1CCC(Nc2ncc3c(N4CCOCC4)n[nH]c3n2)CC1 |
| < 0.5 mL/min/g | O=C(Cc1ccc(F)cc1F)N1CCC(Nc2ncc3c(CN4CCOCC4)n[nH]c3n2)CC1 |
| 0.5 mL/min/g | O=C(Cc1ccc(F)cc1F)N1CCC(Nc2ncc3c(C4CCOCC4)n[nH]c3n2)CC1 |
| 5 mL/min/g | COc1ccccc1-c1n[nH]c2nc(NC3CCN(C(=O)Cc4ccc(F)cc4F)CC3)ncc12 |
| 22 mL/min/g | CC(C)(C)Cc1n[nH]c2nc(NC3CCN(C(=O)Cc4ccc(F)cc4F)CC3)ncc12 |
| 15 mL/min/g | COc1ncccc1-c1n[nH]c2nc(NC3CCN(C(=O)Cc4ccc(F)cc4F)CC3)ncc12 |
| 12 mL/min/g | CC(C)Cc1n[nH]c2nc(NC3CCN(C(=O)Cc4ccc(F)cc4F)CC3)ncc12 |

Test system: THP-1
Assay: Cytotoxicity against human THP-1 cells incubated for 72 hrs by resazurin dye based assay
Type: cell-based
Conditions: THP-1, 72 h

| SMILES | EC50 |
| --- | --- |
| CCS(=O)(=O)N[C@H]1CC[C@H](Nc2ncc3c(CC(C)C)n[nH]c3n2)CC1 | > 50.1 µM |

Test system: not listed separately
Assay: AUC (0 to T last) in rat at 10 mg/kg
Type: ADME, organism-based
Design: dose 10 mg/kg
Conditions: in vivo

| AUC(0-t) | SMILES |
| --- | --- |
| 448 ng·h/mL | O=C(Cc1ccc(F)c(F)c1)N1CCC(Nc2ncc3c(N4CCOCC4)n[nH]c3n2)CC1 |

Test system: not listed separately
Assay: Kinetic aqueous solubility of compound in phosphate buffer at pH 7.4 incubated for 1 hr
Type: physicochemical
Conditions: read-out: Kinetic_solubility
Procedure, shortened: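 10 mM DMSO stock diluted 20-fold into pH 7.4 phosphate buffered saline, equilibrated 1 h at room temperature, filtered; filtrate quantified by calibrated charged aerosol detection.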

| solubility kinetic at 1 h | SMILES |
| --- | --- |
| < 1 µM | CCS(=O)(=O)N[C@H]1CC[C@H](Nc2ncc3c(CC(C)C)n[nH]c3n2)CC1 |
